Compound activity from PubChem.
The list is not random: actives were taken first. Their share in the collection is about 4.7%.
VIM-2 inhibitor – inhibitors of Pseudomonas aeruginosa VIM-2 metallo-beta-lactamase; purified VIM-2, nitrocefin hydrolysis, epi-absorbance fluorescence; inhibition, % at 5.6 µM; 0.89% of 290,000 active; AID 1527;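 active = inhibition above the mean of all tested compounds plus 3 SD, cutoff set per screening run, cut at about 7.5% in these data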;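 also: red hydrolysis product quenches plate fluorescence so inhibitors raise well fluorescence; 0% = enzyme with DMSO and 100% = DMSO without enzyme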
Jurkat NFkB inh – lowers PMA/ionomycin-induced NF-kB signal in Jurkat cells. 0.53% of 330,000 active. PMA/ionomycin-induced NF-kB luciferase reporter, luminescence. AID 435003. inhibition, % at 4 µM; in the data active = inhibition above about 50%
Mdm2-MdmX inh – human Mdm2/MdmX binding inhibition | 3% of 330,000 active | SaOS-2 split-luciferase Mdm2/MdmX complementation, luminescence | inhibition, % at 8 µM | O15151+Q00987;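 active = inhibition of at least 50% at 8 µM in the primary screen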
Target sequence (O15151 whole entry, looked up): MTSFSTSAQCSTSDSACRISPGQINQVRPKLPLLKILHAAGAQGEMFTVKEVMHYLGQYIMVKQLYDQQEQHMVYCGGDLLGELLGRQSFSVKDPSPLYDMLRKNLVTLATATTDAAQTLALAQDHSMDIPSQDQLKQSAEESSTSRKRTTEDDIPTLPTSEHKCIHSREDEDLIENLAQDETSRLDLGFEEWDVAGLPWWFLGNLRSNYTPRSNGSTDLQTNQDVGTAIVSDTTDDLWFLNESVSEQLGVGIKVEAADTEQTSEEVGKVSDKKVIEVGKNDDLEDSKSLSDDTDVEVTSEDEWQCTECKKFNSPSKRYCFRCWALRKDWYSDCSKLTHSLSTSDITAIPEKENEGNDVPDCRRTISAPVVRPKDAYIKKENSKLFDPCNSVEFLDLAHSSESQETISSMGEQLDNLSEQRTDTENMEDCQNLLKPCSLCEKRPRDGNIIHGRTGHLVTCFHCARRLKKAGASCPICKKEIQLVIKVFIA
Target sequence (Q00987 whole entry, looked up): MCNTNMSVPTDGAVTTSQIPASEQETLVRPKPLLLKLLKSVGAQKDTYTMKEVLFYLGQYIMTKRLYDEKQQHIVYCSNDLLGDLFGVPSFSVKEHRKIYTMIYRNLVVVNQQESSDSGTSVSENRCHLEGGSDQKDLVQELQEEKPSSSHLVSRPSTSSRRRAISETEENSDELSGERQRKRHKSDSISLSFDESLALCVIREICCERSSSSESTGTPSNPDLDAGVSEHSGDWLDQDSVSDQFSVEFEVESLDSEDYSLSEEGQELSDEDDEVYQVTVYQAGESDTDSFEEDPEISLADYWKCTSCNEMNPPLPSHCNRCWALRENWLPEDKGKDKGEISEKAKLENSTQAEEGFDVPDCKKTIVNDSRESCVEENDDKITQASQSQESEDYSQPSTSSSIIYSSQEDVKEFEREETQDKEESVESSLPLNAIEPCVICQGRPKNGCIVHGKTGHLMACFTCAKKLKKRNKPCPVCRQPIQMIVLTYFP
aSyn 5UTR inh – MLPCN primary screen, SNCA 5' untranslated region; alpha-synuclein 5'UTR reporter, inhibitor activity; inhibition, % (tested at 7.5 µM); 0.82% of 300,000 active; in the data active = inhibition above about 60%;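 also: H4 neuroglioblastoma cells stably carrying SNCA 5'UTR luciferase fusion; 0% = DMSO wells and 100% = positive control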
697 NFkB inh – lowers PMA/ionomycin-induced NF-kB signal in 697 B cells | 0.33% of 330,000 active | AID 435022 | 697 B-cell NF-kB luciferase reporter, 16 h | inhibition, % at 4 µM; in the data active = inhibition above about 35%
IMP-1 inh – inhibitors of Pseudomonas aeruginosa IMP-1 metallo-beta-lactamase. 0.45% of 290,000 active. inhibition, % at 5.6 µM. purified IMP-1, nitrocefin hydrolysis, epi-absorbance fluorescence;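 active = inhibition above the mean plus 3 SD of all compounds in the same screening run, cut at about 4.5% in these data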;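 also: 0% = IMP-1 with DMSO and 100% = DMSO wells lacking enzyme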
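System: purified recombinant IMP-1 beta-lactamase. Medium: Zinc- and detergent-supplemented HEPES buffer, pH 7.1. Compound: one 5.6 µM dose […]. Schedule: 15 min preincubation plus 25 min reaction at 25 °C. Technique: Epi-absorbance fluorescence, 480 nm excitation, 530 nm emission.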
Mdm2 MdmX conf – confirmation of human Mdm2/MdmX interaction inhibitors | shares compounds with Mdm2-MdmX inh | 55% of 10,000 active | inhibition, % at 8 µM | Mdm2-MdmX binding, luminescent assay | AID 489028; in the data active = inhibition above about 40%
FLuc counter – inhibits full-length luciferase, flagging false Mdm2/MdmX hits; shares compounds with Mdm2-MdmX inh; SaOS-2 full-length luciferase counterscreen, luminescence; inhibition, % at 8 µM; 77% of 6,200 active;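 active = mean inhibition at 8 µM reaching about 37%, which flags the compound as non-specific, limit read from the data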;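 also: p53-null SaOS-2 cells with luciferase driven by a doxycycline-inducible promoter; compound on cells about two nights before reading with doxycycline added after day one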
* = called active by the depositor; . = no result given.

SMILES	VIM-2 inhibitor	Jurkat NFkB inh	Mdm2-MdmX inh	aSyn 5UTR inh	697 NFkB inh	IMP-1 inh	Mdm2 MdmX conf	FLuc counter
O=C(NC1CCCCC1)c1ccc(S(=O)(=O)NCc2ccco2)cc1	0.6	-7.7	12.7	8.9	-7.8	2.3	.	.
COc1ccc(C2c3ccc4ccccc4c3Oc3ncn4nc(Cc5ccccc5)nc4c32)cc1OC (configuration not stated)	-1.3	-24.0	32.6	5.1	8.4	-1.0	.	.
COc1ccccc1C(=O)/C=C/c1ccc(N2CCCCC2)c([N+](=O)[O-])c1	-1.9	-4.5	98.8*	-215.9	-3.7	-1.7	37.1	70.3*
N#C/C(=C/c1ccc(Br)o1)C(N)=O	-1.7	12.5	22.7	-11.8	20.1	-5.0	.	.
COc1ccc(C(C)=O)cc1CC(=O)Nc1ccccc1-c1ccccc1	-2.4	4.8	1.8	11.5	20.7	-2.7	.	.
COc1cccc(/C=N/NC(=O)c2c(C)nc3ccc(Cl)cn23)c1O	-2.4	22.5	68.2*	34.9	21.2	-1.7	78.3*	34.5
O=C(CSc1ccc(Br)cc1)Nc1cccc(S(=O)(=O)N2CCOCC2)c1	.	-6.6	13.9	.	0.5	.	.	.
COC1=C(N)C(=O)c2nc(-c3nc(C(=O)O)c(C)c(-c4ccc(OC)c(OC)c4O)c3N)ccc2C1=O	-4.2	-16.7	100.3*	.	-151.3	-4.7	100.0*	1.6
NC(=O)c1ccc[n+](Cc2ccc(-c3ccccc3)cc2)c1	-1.6	13.2	6.8	7.0	16.4	-2.6	.	.
Cc1c(OCC(=O)C(C)(C)C)ccc2c3c(c(=O)oc12)CCCC3	4.9	-12.3	6.4	-97.1	-19.7	-3.5	.	.
O=C(CC1C[C@H](C(=O)N2CCCCC2)[C@@]2(CCc3ccccc3)c3[nH]c4ccccc4c3CCN2C1=O)NCCC1=CCCCC1 (some centres not stated)	.	-8.4	79.2*	.	-1.4	.	22.6	.
CC1=C(C(=O)OCc2ccc3c(c2)OCO3)C(c2ccccc2)NC(=O)N1 (configuration not stated)	-3.1	45.8	87.0*	26.3	-34.7	-2.6	90.9*	51.5*
O=C(O)[C@H]1CC=C[C@H]2CCN(Cc3ccc(Cl)c(Cl)c3)C(=O)[C@@H]12	.	.	7.1	.	-1.7	.	.	.
Cn1nc(C(=O)Nc2cccc(S(=O)(=O)N3CCCCC3)c2)c2ccccc2c1=O	.	21.9	63.2*	.	11.7	.	53.1*	83.2*
Cn1cc(/C=C2/SC(=O)N(CC(=O)Nc3ccc4c(c3)OCO4)C2=O)c2ccccc21	-0.9	10.0	64.2*	15.7	-1.1	-1.2	20.8	.
COc1ccc(C(=O)Nc2cccc(/C(C)=N/NC(=O)c3ccc([N+](=O)[O-])c(C)c3)c2)cc1OC	-4.4	-13.1	55.6*	-42.1	14.0	-5.4	-25.3	.
CN(c1ccc(F)cc1)S(=O)(=O)c1ccc(Cl)c(C(=O)Nc2ccncc2)c1	.	18.9	52.2*	10.6	-78.4	.	28.1	.
O=C1/C(=C\c2ccccc2)SC(=S)N1CCC(=O)N1CCCCC1CCO (configuration not stated)	-1.1	9.8	72.1*	-47.1	2.2	0.0	3.1	.
COc1cc(/C=C/C(=O)/C=C(O)/C=C/c2ccc(O)c(OC)c2)ccc1O	.	11.8	65.8*	.	-24.5	.	18.8	.
COC(=O)C1=C(C)N(Cc2ccccc2)C(=NCc2cc(OC)c(OC)c(OC)c2)N[C@H]1c1ccc(Br)cc1	.	-15.7	68.7*	.	-22.9	.	22.1	.
O=c1cc(O)c2sc(Nc3cccc(C(F)(F)F)c3)nc2[nH]1	-1.0	3.7	21.2	-22.7	6.4	-2.2	.	.
CCOC(=O)c1nn(-c2ccccc2C)c2nc(-c3ccc(Cl)cc3)c(C#N)c(=O)n12	-1.4	-3.4	11.4	25.5	-4.3	-4.7	.	.
CN1C2CCC1/C(=C\c1ccc(F)cc1)C(=O)/C2=C/c1ccc(F)cc1	-3.1	23.4	89.5*	-134.1	-74.3	-0.7	53.4*	19.3
COC(=O)c1cc2sccc2n1Cc1nc(-c2ccc(Cl)cc2)oc1C	-0.9	3.5	51.5*	33.3	5.0	-2.5	14.9	.
O=C(Nc1ccc(Cl)cc1)Nc1csc([N+](=O)[O-])c1	-0.3	-3.3	94.2*	1.1	-52.5	-1.5	76.1*	30.6
SMILES	VIM-2 inhibitor	Jurkat NFkB inh	Mdm2-MdmX inh	aSyn 5UTR inh	697 NFkB inh	IMP-1 inh	Mdm2 MdmX conf	FLuc counter
Cc1ccc2sc(N(CCCN(C)C)C(=O)c3ccc(S(=O)(=O)N4CCc5ccccc5C4)cc3)nc2c1C	.	-11.7	98.4*	-7.0	-18.1	.	74.8*	51.3*
COc1cccc(N2CCN(C(=O)C3CCC(=O)N(C4CCCCCC4)C3)CC2)c1 (configuration not stated)	-0.6	-8.9	-16.9	-8.5	-35.7	0.2	.	.
CC(C)[C@H](NC(=O)OC(C)(C)C)c1nnc(S(=O)(=O)Cc2c(F)cccc2Cl)o1	.	-8.1	30.2	-17.5	-24.2	.	.	.
COC(=O)C1=C(C)N(Cc2ccccc2)C(=NCc2ccccc2)N[C@H]1c1ccccc1	.	11.9	90.5*	.	12.6	.	30.9	.
Oc1ccc(Br)cc1-c1ccnn1-c1ccccc1	3.6	28.1	64.0*	-113.8	-53.1	2.2	57.2*	50.3*
O=C(c1ccco1)N1c2ccccc2Sc2ccccc21	1.1	0.0	40.8	4.9	-6.8	0.3	.	.
CCCCCCCCNC(C)C(O)c1ccc(SC(C)C)cc1 (configuration not stated)	-3.6	8.9	95.1*	17.5	3.4	-1.1	15.2	.
Cc1c(CCOC(=O)CC23CC4CC(CC(C)(C4)C2)C3)sc[n+]1CC(=O)c1ccccc1	-2.3	6.2	53.7*	-65.4	-25.3	-1.6	13.6	.
CC(C)(C)OC(=O)N1CCN(C(=O)c2[nH]cnc2C(=O)N[C@@H](Cc2ccccc2)C(=O)OCc2ccccc2)CC1	1.2	-4.5	-0.5	5.8	14.7	1.8	.	.
CCOc1ccc(NC(=O)C(=S)NC2CCCCC2)cc1	-4.7	-72.4	-64.8	-192.2	-33.1	-2.8	.	.
O=C(COc1ccc(Cl)cc1Cl)N/N=C/C1CC=CCC1 (configuration not stated)	-4.5	-11.5	16.9	-4.4	0.3	-5.0	.	.
COc1cccc(/C=C/c2ccc3cccc(O)c3n2)c1	-1.7	-112.0	62.4*	34.2	-238.6	0.1	-143.3	.
COc1ccc(-c2nn(-c3ccccc3)cc2/C=N/NC(=O)c2ccc(Br)o2)cc1	-4.4	-55.3	68.5*	-97.5	-34.5	-1.1	-37.8	.
Cn1cccc1/C=N/NC(=O)c1sc2cc(Cl)ccc2c1Cl	-2.5	-10.6	73.5*	-21.6	-19.5	-2.3	36.0	47.7*
COC(=O)c1c(NC(=O)COC(=O)c2ccc(C)s2)sc2c1CCCCC2	-0.7	-15.8	52.1*	-11.8	-16.9	-2.6	13.3	.
Cc1ccc(NC(=O)c2nc[nH]c2C(=O)NCCN(CCNC(=O)c2[nH]cnc2C(=O)Nc2ccc(C)cc2)CCNC(=O)c2[nH]cnc2C(=O)Nc2ccc(C)cc2)cc1	.	0.0	90.4*	.	-13.9	.	76.0*	38.2*
O=[N+]([O-])c1ccc(S(=O)(=O)Nc2ccncc2)cc1	-2.7	14.9	50.3*	27.4	15.8	-4.2	8.0	.
C[C@H]1CN([C@@H](C)CO)C(=O)c2cccc(NC(=O)c3nc4ccccc4s3)c2O[C@H]1CN(C)C(=O)Nc1ccc(F)cc1	.	3.9	33.5	.	16.8	.	.	.
